The values that follow come from ChEMBL document CHEMBL3632511, “Oxopyrido[2,3-d]pyrimidines as Covalent L858R/T790M Mutant Selective Epidermal Growth Factor Receptor (EGFR) Inhibitors” (ACS Med Chem Lett, 2015).

Molecules are shown by their SMILES. Calls of active or inactive are those of the source. No cut-off for these calls is given here.

The subject of data set [1] is A-431. Briefly: Cytotoxicity against human A431 cells expressing wild-type EGFR assessed as inhibition of cell proliferation after 72 hrs by CellTiter-Glo assay. The following applies: A-431, 72 h. It counts as cell-based. (In general: In ATP-based viability assays light output follows the ATP content of the culture.)
Data set [2] can be described thus: Cytotoxicity against human HCC827 cells harboring EGFR 746 to 750 deletion mutant assessed as inhibition of cell proliferation after 72 hrs by CellTiter-Glo assay. It counts as functional, cell-based. The following applies: HCC827, 72 h.
In data set [3] the test system is NCI-H1975. As to the kind of experiment: Cytotoxicity against human NCI-H1975 cells harboring EGFR L858R/T790M double mutant assessed as inhibition of cell proliferation after 72 hrs by CellTiter-Glo assay. As to conditions: NCI-H1975, 72 h. It counts as functional, cell-based.
Data set [4] is described as follows: Volume of distribution at steady state in Sprague-Dawley rat at 1 mg/kg, iv. As to conditions: in vivo, read-out: Vdss. It counts as ADME, organism-based. An outline of the steps: (§1)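 Male Sprague Dawley rats, 3 animals per route; mean values. IV dose 1 mg/kg as a DMSO solution. Oral dose 10 mg/kg, in one of three vehicles by compound: 1% Pluronic F68/2% HPMC/15% HPBCD/82% water–methanesulfonic acid pH 4.5; 20% HPBCD/80% water–methanesulfonic acid pH 4.0; or 1% Pluronic F68/2% HPMC/97% water–methanesulfonic acid pH 4.0.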

Data set [5] is described as follows: Half life in Sprague-Dawley rat at 1 mg/kg, iv. Type of data set: ADME, organism-based. The following applies: in vivo. The method in brief: as §1
Data set [6] can be described thus: (§2) Oral bioavailability in Sprague-Dawley rat at 10 mg/kg. It counts as ADME, organism-based. The following applies: Sprague-Dawley, in vivo. An outline of the steps: as §1
The nature of data set [7]: Selectivity ratio of IC50 for wild type EGFR phosphorylation in human A431 cells to IC50 for EGFR L858R/T790M double mutant phosphorylation in human NCI-H1975 cells. It counts as ADME, cell-based.
Data set [8] concerns Mus musculus. Briefly: In vivo inhibition of EGFR L858R/T790M double mutant phosphorylation in human NCI-H1975 cells xenografted in athymic nude mouse at 30 mg/kg, po measured at 4 hrs by mesoscale multiplex assay relative to control. It counts as functional. The method in brief:
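Female athymic nude mice carried matrigel plugs holding 5 x 10⁶ H1975 cells, n = 3 per group. Control or compound given at 30 mg/kg po. Plugs and plasma taken 4 h after dosing. p-EGFR in plug measured by quantitative MSD assay, given as % p-EGFR/PRAS40 vs control.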
Background: A xenograft is tissue or cells of one species grown in another, often human tumour cells in immunodeficient mice.

The nature of data set [9]: Selectivity ratio of IC50 for human A431 cells expressing wild-type EGFR to IC50 for human NCI-H1975 cells harboring EGFR L858R/T790M double mutant. Type of data set: ADME, cell-based.
Data set [10] in a line: (§3) Clearance in Sprague-Dawley rat at 1 mg/kg, iv. It counts as ADME, organism-based. As to conditions: Sprague-Dawley, in vivo. An outline of the steps: as §1
In data set [11] the target is Epidermal growth factor receptor (Homo sapiens, UniProt P00533, 746-750DEL). Briefly: Inhibition of EGFR 746 to 750 deletion mutant phosphorylation in human HCC827 cells after 60 mins by mesoscale multiplex assay. Type of data set: cell-based.
Epidermal growth factor receptor (Homo sapiens, UniProt P00533, 746-750DEL), sequence (P00533 whole entry, looked up, stated change not applied): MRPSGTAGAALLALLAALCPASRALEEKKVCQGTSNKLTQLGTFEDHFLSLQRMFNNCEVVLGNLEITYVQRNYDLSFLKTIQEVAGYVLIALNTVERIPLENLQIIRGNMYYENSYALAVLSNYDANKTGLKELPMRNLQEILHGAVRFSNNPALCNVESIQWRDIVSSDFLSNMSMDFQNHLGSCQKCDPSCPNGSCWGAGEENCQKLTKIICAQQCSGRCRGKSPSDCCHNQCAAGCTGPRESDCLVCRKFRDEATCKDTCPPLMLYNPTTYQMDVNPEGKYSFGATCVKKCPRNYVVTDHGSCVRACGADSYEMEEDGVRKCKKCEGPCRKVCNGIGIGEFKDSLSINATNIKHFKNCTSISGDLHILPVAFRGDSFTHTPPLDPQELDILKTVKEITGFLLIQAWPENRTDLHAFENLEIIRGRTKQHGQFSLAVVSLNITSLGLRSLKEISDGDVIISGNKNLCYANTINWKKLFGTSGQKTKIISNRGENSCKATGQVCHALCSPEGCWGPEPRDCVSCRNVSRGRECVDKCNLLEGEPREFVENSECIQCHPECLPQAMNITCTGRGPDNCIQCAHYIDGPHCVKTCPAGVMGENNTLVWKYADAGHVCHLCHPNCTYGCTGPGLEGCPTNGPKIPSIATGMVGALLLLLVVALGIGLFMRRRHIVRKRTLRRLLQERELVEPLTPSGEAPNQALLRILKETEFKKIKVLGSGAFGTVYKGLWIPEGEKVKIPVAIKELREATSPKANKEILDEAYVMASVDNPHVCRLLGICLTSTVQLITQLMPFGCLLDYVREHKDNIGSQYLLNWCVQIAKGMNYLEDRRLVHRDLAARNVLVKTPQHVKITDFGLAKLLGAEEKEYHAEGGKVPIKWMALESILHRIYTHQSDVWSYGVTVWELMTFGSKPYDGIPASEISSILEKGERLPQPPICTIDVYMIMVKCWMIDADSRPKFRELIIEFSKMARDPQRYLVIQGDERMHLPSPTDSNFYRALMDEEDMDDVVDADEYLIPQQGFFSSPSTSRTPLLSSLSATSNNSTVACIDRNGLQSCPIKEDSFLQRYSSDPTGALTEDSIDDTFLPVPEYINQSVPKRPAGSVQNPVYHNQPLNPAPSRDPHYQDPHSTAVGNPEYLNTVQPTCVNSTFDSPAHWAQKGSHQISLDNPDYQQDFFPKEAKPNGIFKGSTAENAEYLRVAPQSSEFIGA
Data set [12] has as its target Epidermal growth factor receptor (Homo sapiens, UniProt P00533). As to the kind of experiment: Inhibition of wild type EGFR phosphorylation in human A431 cells after 60 mins by mesoscale multiplex assay. It counts as cell-based, A-431.
Data set [13] can be described thus: (§4) AUC (0 to infinity) in Sprague-Dawley rat at 10 mg/kg, po. Type of data set: ADME, organism-based. The arrangement: dose 10 mg/kg, route oral, time infinity. The following applies: Sprague-Dawley, in vivo. An outline of the steps:
as §1

Data set [14] is described as follows: Selectivity ratio of IC50 for wild type EGFR phosphorylation in human A431 cells to IC50 for EGFR 746 to 750 deletion mutant phosphorylation in human HCC827 cells. It counts as ADME, cell-based.
The species entered for data set [15] is Rattus norvegicus. As to the kind of experiment: Hepatobiliary toxicity in Sprague-Dawley rat measured for 4 days. Type of data set: organism-based. As to conditions: in vivo, 96 h.
Data set [16] in a line: Selectivity ratio of IC50 for human A431 cells expressing wild-type EGFR to IC50 for human HCC827 cells harboring EGFR 746 to 750 deletion mutant. Type of data set: ADME, cell-based.
For data set [17], the target named is Epidermal growth factor receptor (Homo sapiens, UniProt P00533, L858R/T790M). As to the kind of experiment: Inhibition of EGFR L858R/T790M double mutant phosphorylation in human NCI-H1975 cells after 60 mins by mesoscale multiplex assay. It counts as cell-based.
Epidermal growth factor receptor (Homo sapiens, UniProt P00533, L858R/T790M), sequence (P00533 25-1210 T790M/L858R limits assumed): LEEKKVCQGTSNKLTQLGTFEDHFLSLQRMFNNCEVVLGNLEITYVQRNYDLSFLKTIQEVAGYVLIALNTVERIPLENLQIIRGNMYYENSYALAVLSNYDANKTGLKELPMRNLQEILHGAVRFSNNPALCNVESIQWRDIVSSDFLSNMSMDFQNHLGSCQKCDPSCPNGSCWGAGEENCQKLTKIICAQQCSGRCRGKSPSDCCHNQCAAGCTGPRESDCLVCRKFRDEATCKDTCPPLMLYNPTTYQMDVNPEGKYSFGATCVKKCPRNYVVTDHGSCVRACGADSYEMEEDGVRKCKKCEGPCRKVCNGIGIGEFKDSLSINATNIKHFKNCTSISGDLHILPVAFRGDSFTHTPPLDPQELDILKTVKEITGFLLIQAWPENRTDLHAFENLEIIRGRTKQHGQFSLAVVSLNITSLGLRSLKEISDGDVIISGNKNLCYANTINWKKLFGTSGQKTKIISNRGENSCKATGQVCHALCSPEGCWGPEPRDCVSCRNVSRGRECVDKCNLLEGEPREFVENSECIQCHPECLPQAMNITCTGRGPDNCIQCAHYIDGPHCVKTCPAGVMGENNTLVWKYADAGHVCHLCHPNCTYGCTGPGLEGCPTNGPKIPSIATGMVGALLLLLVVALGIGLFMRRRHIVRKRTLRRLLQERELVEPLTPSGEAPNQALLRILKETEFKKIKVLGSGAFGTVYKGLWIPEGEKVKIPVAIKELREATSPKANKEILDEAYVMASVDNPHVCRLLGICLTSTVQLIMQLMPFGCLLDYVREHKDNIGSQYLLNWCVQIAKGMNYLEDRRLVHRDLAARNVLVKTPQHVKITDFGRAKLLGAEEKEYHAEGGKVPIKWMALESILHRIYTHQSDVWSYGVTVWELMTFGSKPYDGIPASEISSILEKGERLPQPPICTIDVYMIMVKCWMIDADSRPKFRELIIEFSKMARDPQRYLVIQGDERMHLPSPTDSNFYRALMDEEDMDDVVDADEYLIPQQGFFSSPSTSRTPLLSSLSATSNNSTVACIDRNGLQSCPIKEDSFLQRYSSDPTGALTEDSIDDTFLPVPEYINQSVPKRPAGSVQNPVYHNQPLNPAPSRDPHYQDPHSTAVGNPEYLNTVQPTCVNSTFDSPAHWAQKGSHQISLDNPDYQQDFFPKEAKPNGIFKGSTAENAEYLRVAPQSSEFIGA
For data set [18], the system named is Rattus norvegicus. Described as §2. As to conditions: in vivo. Type of data set: ADME, organism-based. An outline of the steps: as §1
Data set [19] concerns NCI-H1975. As to the kind of experiment: Antitumor activity against human NCI-H1975 cells xenografted in athymic nude mouse assessed as tumor growth inhibition at 30 mg/kg, po qd administered for 2 weeks started on day 6 post tumor implantation measured on day 19 relative to control. Type of data set: functional.
Data set [20] has as its system Rattus norvegicus. The description is as §3. Type of data set: ADME, organism-based. The following applies: in vivo. An outline of the steps:
as §1

The subject of data set [21] is Rattus norvegicus. Described as §4. Type of data set: ADME, organism-based. The arrangement: dose 10 mg/kg, route oral, time infinity. The following applies: in vivo. An outline of the steps: as §1

Epidermal growth factor receptor (Homo sapiens, UniProt P00533), sequence (P00533 whole entry): as the sequence (P00533 whole entry, looked up, stated change not applied) above

With `C=CC(=O)Nc1cccc(-n2c(=O)c(OC)c(C)c3cnc(Nc4ccc(N5CCN(C)CC5)cc4OC)nc32)c1`, the concentration for half-maximal inhibition (IC50) is 1390 nM in data set [1], 41 nM in data set [2] and 10 nM in data set [3].
With `C=CC(=O)Nc1cccc(-n2c(=O)c(OC)cc3cnc(Nc4ccc(N5CCN(C)CC5)cc4OC)nc32)c1`, the IC50 amounted to 201 nM in [1], 61 nM in data set [2] and 273 nM in [3].
In the case of `C=CC(=O)Nc1cccc(-n2c(=O)c(Cc3ccccc3)cc3cnc(Nc4ccc(N5CCN(C)CC5)cc4OC)nc32)c1`, the IC50 in data set [1] was 250 nM; in [2], 18 nM; in [3] it was 4 nM.
For the molecule `C=CC(=O)Nc1cccc(-n2c(=O)cc(C)c3cnc(Nc4ccc(N5CCOCC5)cc4OC)nc32)c1`, the IC50 in [3] was more than 10000 nM.
On to `C=CC(=O)Nc1cccc(-n2c(=O)cc(C)c3cnc(Nc4ccc(N5CCN(C)CC5)cc4OC)nc32)c1`, for which the Vd in [4] is 7.8 L/kg. For the same molecule, the half-life in data set [5] is 3 h. In data set [6], this molecule came in with a bioavailability of 9.5%. Besides, the “Ratio IC50” value in data set [7] was 100; in [9] it was more than 100; in [14], 100; in data set [16], more than 100. The half-maximal inhibitory concentration (IC50) in data set [1] was found to be 1200 nM; in [2] it was 12 nM; in data set [11] it was 12 nM; in [12], 386 nM; in [3], 4 nM; in data set [17] it was 4 nM. This molecule also came in with an inhibition in vivo at 30 mg/kg in data set [8] of 90%. For the same molecule, the clearance in [10] was 177 mL/min/kg. The molecule further gave an AUC(0-inf) in data set [13] of 0.18 µM·h. Further, the Activity entry in [15] is listed as “Toxic”.
As to `C=CC(=O)Nc1cccc(-n2c(=O)cc(C)c3cnc(Nc4ccc(N5CCN(C)CC5)cc4)nc32)c1`, the IC50 in data set [1] is more than 3000 nM; in [2] it was 7 nM; in data set [3] it was 4 nM. Further, 30 mg/kg produced 5% inhibition in vivo in data set [8].
Regarding `C=CC(=O)Nc1cccc(-n2c(=O)cc(C)c3cnc(Nc4ccc(N5CCN(C(C)=O)CC5)cc4OC)nc32)c1`, the IC50 in data set [1] is more than 5000 nM; in [2] it was 58 nM; in [3], 30 nM.
As for `C=CC(=O)Nc1cccc(-n2c(=O)cc(C)c3cnc(Nc4ccc(N5CCNCC5)cc4OC)nc32)c1`, the IC50 in data set [1] was more than 1000 nM; in data set [2], 211 nM; in [3], 68 nM.
As for `C=CC(=O)Nc1cccc(-n2c(=O)cc(C)c3cnc(Nc4ccc(N(C)CCN(C)C)cc4OC)nc32)c1`, the Vd in data set [4] is 20 L/kg. The same molecule had a half-life in data set [5] of 2.6 h. This molecule registered a F in data set [18] of 21%. Further, the IC50 in [1] was more than 1000 nM; in data set [2], 22 nM; in data set [11], 12 nM; in data set [12], 521 nM; in data set [3], 8 nM; in [17] it was 6 nM. The inhibition in vivo at 30 mg/kg in [8] was determined as 80%. In addition, the TGI entry in [19] is “Active”. The CL in [20] stood at 128 mL/min/kg. This molecule also registered an AUC in [21] of 0.16 µM·h. Besides, in data set [15], the Activity result was “Non-toxic”.
On to `C=CC(=O)Nc1cccc(-n2c(=O)ccc3cnc(Nc4ccc(N5CCN(C)CC5)cc4OC)nc32)c1`, for which the Vd in data set [4] came to 19 L/kg. Besides, in data set [5], the half-life is 1.4 h. For the same molecule, in data set [6], the bioavailability turned out to be 6.6%. In addition, the “Ratio IC50” value in data set [7] and in data set [14] was 17 throughout. Further, the IC50 came out at 5230 nM in [1]; 4 nM in [2]; 3 nM in [11]; 50 nM in data set [12]; 8 nM in [3]; 3 nM in data set [17]. Further, the clearance in data set [10] was 148 mL/min/kg. Moreover, the AUC(0-inf) in data set [13] came to 0.18 µM·h.
As for `C=CC(=O)Nc1cccc(-n2c(=O)cc(C)c3cnc(Nc4ccc(C5CCN(C)CC5)cc4OC)nc32)c1`, the IC50 in data set [2] amounted to 33 nM; in data set [3] it was 4 nM.

The IC50 is the concentration needed to halve the response being measured. In general, half-life refers to the time in which the quantity being followed falls by half. As usually defined, the bioavailability is the share of a dose that reaches the circulation, judged against a reference dose that is usually intravenous. High values mean good availability, low ones poor availability. The term inhibition in vivo denotes the share of the control response that was lost under treatment. High values mean a response far below the control, low ones a response near the control. The term clearance denotes a measure of how efficiently the substance is removed, as volume per time. Read a high clearance as a high capacity for elimination. The term AUC(0-inf) denotes the area under the concentration-time curve extrapolated to infinity. Read a high AUC(0-inf) as more exposure. The AUC is the area under the concentration-time curve, a measure of exposure. Read a low AUC as less exposure.
